Test results published in ChEMBL document CHEMBL3297654, “Synthesis, antimicrobial and cytotoxic activities, and structure-activity relationships of gypsogenin derivatives against human cancer cells” (Eur J Med Chem, 2014).
pIC50: −log10 of the molar value. Converted amounts (≈) assume the structure as drawn. The source made the active and inactive calls. No cut-off for these calls is given here.

Assays:
Bacillus cereus [1] = assay: Antimicrobial activity against Bacillus cereus ATCC 11778 for 24 hrs by microdillution method; type: functional
Method in brief: (§1)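 Broth microdilution. Compound is dissolved in DMSO (2 mg/mL) and diluted in Mueller Hinton broth as two-fold serial dilutions from 256 to 0.125 µg/mL. Bacteria are pre-grown in nutrient broth at 30 °C, and the final inoculum is about 10^6 cfu/mL. Tests are incubated 37 °C for 24 h. MIC is the lowest concentration giving complete inhibition. Streptomycin is the positive control.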

Bacillus thuringiensis [2] = assay: Antimicrobial activity against Bacillus thuringiensis assessed as zone of inhibition at 30 uL for 24 hrs at 30 degC by disk diffusion test; type: functional
Method in brief: (§2)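 Agar well diffusion on Mueller Hinton agar seeded with 0.1 mL broth culture (18–24 h), adjusted to 0.5 McFarland (about 1×10^8 bacteria or 1×10^6 yeast cells/mL). A 6 mm well is filled with 30 µL of compound from a fresh 1000 µg/mL DMSO stock. Plates are held at 30 °C for 24 h and inhibition zone diameter is read in mm.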

Bacillus thuringiensis [3] = assay: Antimicrobial activity against Bacillus thuringiensis for 24 hrs by microdillution method; type: functional; method in brief: as §1
SAOS-2 [4] = assay: Induction of apoptosis in human Saos2 cells at 20 uM after 48 hrs by Hoechst 33258/propidium iodide staining based phase contrast microscopic analysis; type: functional
Method in brief: (§3)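 Cells in 48-well plates treated with 0.5, 10, 20 or 40 µM for 24 and 48 h. Values are read at 48 h, 20 µM for test agents and 0.5 µM for controls. Staining is Hoechst 33258/propidium iodide double staining with fluorescence microscopy. Blue nuclei are viable or early-to-mid apoptotic, and pink nuclei are late apoptotic or necrotic. Apoptosis and necrosis are scored from chromatin condensation as % of cells. Cells are grown at 37 °C in 5% CO2 in RPMI, DMEM or McCoy's 5A with 10–15% heat-inactivated FCS.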

HeLa [5] = assay: Induction of necrosis in human HeLa cells at 20 uM after 48 hrs by Hoechst 33258/propidium iodide staining based phase contrast microscopic analysis; type: functional; method in brief: as §3
[6] = test system: Staphylococcus epidermidis; assay: Antimicrobial activity against Staphylococcus epidermidis ATCC 12228 assessed as zone of inhibition at 30 uL for 24 hrs at 37 degC by disk diffusion test; type: functional, organism-based
Method in brief: (§4)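 Compound (30 µL of a fresh 1000 µg/mL DMSO stock) goes into a 6 mm well cut in Mueller Hinton agar inoculated with 0.1 mL broth culture adjusted to 0.5 McFarland (about 1×10^8 cells/mL). Plates are incubated 24 h at 37 °C, then zone of inhibition diameter is measured in mm.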

Caco-2 [7] = assay: Antiproliferative activity against human Caco2 cells after 24 and 72 hrs by MTT assay; type: functional, cell-based
Method in brief: (§5)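 ATCC human cell lines are kept in RPMI, DMEM or McCoy's 5A with 10–15% heat-inactivated FCS at 37 °C and 5% CO2. They are seeded at 1×10^4–1×10^5 cells/mL in 48-well plates and exposed to 0.5, 10, 20 or 40 µM. Viability is read by MTT (590 nm) at 24 and 72 h. Growth is expressed relative to untreated cells and IC50 is fitted, in triplicate.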

Pseudomonas aeruginosa = assay: Antimicrobial activity against Pseudomonas aeruginosa ATCC 35032 assessed as zone of inhibition at 30 uL for 24 hrs at 37 degC by disk diffusion test; type: functional, organism-based; method in brief: as §4
Staphylococcus aureus = assay: Antimicrobial activity against Staphylococcus aureus ATCC 25923 assessed as zone of inhibition at 30 uL for 24 hrs at 37 degC by disk diffusion test; type: functional, organism-based; method in brief: as §4
HeLa [8] = assay: Antiproliferative activity against human HeLa cells after 24 and 72 hrs by MTT assay; type: functional, cell-based; method in brief: as §5
MCF7 [9] = assay: Induction of apoptosis in human MCF7 cells at 20 uM after 48 hrs by Hoechst 33258/propidium iodide staining based phase contrast microscopic analysis; type: functional; method in brief: as §3
Caco-2 [10] = assay: Induction of necrosis in human Caco2 cells at 20 uM after 48 hrs by Hoechst 33258/propidium iodide staining based phase contrast microscopic analysis; type: functional; method in brief: as §3
Candida albicans = assay: Antimicrobial activity against Candida albicans ATCC 10231 assessed as zone of inhibition at 30 uL for 24 hrs at 30 degC by disk diffusion test; type: functional, organism-based; method in brief: as §2
MCF7 [11] = assay: Induction of necrosis in human MCF7 cells at 20 uM after 48 hrs by Hoechst 33258/propidium iodide staining based phase contrast microscopic analysis; type: functional; method in brief: as §3
Klebsiella pneumoniae = assay: Antimicrobial activity against Klebsiella pneumoniae ATCC 13882 assessed as zone of inhibition at 30 uL for 24 hrs at 37 degC by disk diffusion test; type: functional, organism-based; method in brief: as §4
HL-60 [12] = assay: Induction of necrosis in human HL60 cells at 20 uM after 48 hrs by Hoechst 33258/propidium iodide staining based phase contrast microscopic analysis; type: functional; method in brief: as §3
[13] = Antiproliferative activity against human Saos2 cells after 24 and 72 hrs by MTT assay; type: functional, cell-based; conditions: SAOS-2; method in brief: as §5
Salmonella typhimurium = assay: Antimicrobial activity against Salmonella typhimurium ATCC 14028 assessed as zone of inhibition at 30 uL for 24 hrs at 37 degC by disk diffusion test; type: functional, organism-based; conditions: Salmonella enterica subsp. enterica serovar Typhimurium; method in brief: as §4
Escherichia coli = assay: Antimicrobial activity against Escherichia coli ATCC 25922 assessed as zone of inhibition at 30 uL for 24 hrs at 37 degC by disk diffusion test; type: functional, organism-based; method in brief: as §4
Candida tropicalis = assay: Antimicrobial activity against Candida tropicalis assessed as zone of inhibition at 30 uL for 24 hrs at 30 degC by disk diffusion test; type: functional, organism-based; method in brief: as §2
HL-60 [14] = assay: Antiproliferative activity against human HL60 cells after 24 and 72 hrs by MTT assay; type: functional, cell-based; method in brief: as §5
HT-29 [15] = assay: Induction of necrosis in human HT-29 cells at 20 uM after 48 hrs by Hoechst 33258/propidium iodide staining based phase contrast microscopic analysis; type: functional; method in brief: as §3
Micrococcus luteus = assay: Antimicrobial activity against Micrococcus luteus ATCC 9341 assessed as zone of inhibition at 30 uL for 24 hrs at 30 degC by disk diffusion test; type: functional, organism-based; method in brief: as §2
Bacillus cereus [16] = assay: Antimicrobial activity against Bacillus cereus ATCC 11778 assessed as zone of inhibition at 30 uL for 24 hrs at 30 degC by disk diffusion test; type: functional; method in brief: as §2
Proteus vulgaris = assay: Antimicrobial activity against Proteus vulgaris ATCC 33420 assessed as zone of inhibition at 30 uL for 24 hrs at 37 degC by disk diffusion test; type: functional, organism-based; method in brief: as §4
MCF7 [17] = assay: Antiproliferative activity against human MCF7 cells after 24 and 72 hrs by MTT assay; type: functional, cell-based; method in brief: as §5
Cyberlindnera jadinii = assay: Antimicrobial activity against Candida utilis ATCC 9950 assessed as zone of inhibition at 30 uL for 24 hrs at 30 degC by disk diffusion test; type: functional, organism-based; method in brief: as §2
Caco-2 [18] = assay: Induction of apoptosis in human Caco2 cells at 20 uM after 48 hrs by Hoechst 33258/propidium iodide staining based phase contrast microscopic analysis; type: functional; method in brief: as §3
SAOS-2 [19] = assay: Induction of necrosis in human Saos2 cells at 20 uM after 48 hrs by Hoechst 33258/propidium iodide staining based […] microscopic analysis; type: functional; method in brief: as §3
Bacillus subtilis [20] = assay: Antimicrobial activity against Bacillus subtilis ATCC 6633 assessed as zone of inhibition at 30 uL for 24 hrs at 30 degC by disk diffusion test; type: functional; method in brief: as §2
Bacillus subtilis [21] = assay: Antimicrobial activity against Bacillus subtilis ATCC 6633 for 24 hrs by microdillution method; type: functional; method in brief: as §1
Nakaseomyces glabratus = assay: Antimicrobial activity against Candida glabrata assessed as zone of inhibition at 30 uL for 24 hrs at 30 degC by disk diffusion test; type: functional, organism-based; method in brief: as §2
HT-29 [22] = assay: Induction of apoptosis in human HT-29 cells at 20 uM after 48 hrs by Hoechst 33258/propidium iodide staining based phase contrast microscopic analysis; type: functional; method in brief: as §3
Enterococcus faecalis = assay: Antimicrobial activity against Enterococcus faecalis ATCC 29212 assessed as zone of inhibition at 30 uL for 24 hrs at 37 degC by disk diffusion test; type: functional, organism-based; method in brief: as §4
Saccharomyces cerevisiae = assay: Antimicrobial activity against Saccharomyces cerevisiae ATCC 9763 assessed as zone of inhibition at 30 uL for 24 hrs at 30 degC by disk diffusion test; type: functional, organism-based; method in brief: as §2
HeLa [23] = assay: Induction of apoptosis in human HeLa cells at 20 uM after 48 hrs by Hoechst 33258/propidium iodide staining based phase contrast microscopic analysis; type: functional; method in brief: as §3
HL-60 [24] = assay: Induction of apoptosis in human HL60 cells at 20 uM after 48 hrs by Hoechst 33258/propidium iodide staining based phase contrast microscopic analysis; type: functional; method in brief: as §3
HT-29 [25] = assay: Antiproliferative activity against human HT-29 cells after 24 and 72 hrs by MTT assay; type: functional, cell-based; method in brief: as §5

| SMILES | diameter of the inhibition zone (DIZ) (Bacillus thuringiensis [2]) | MIC (Bacillus thuringiensis [3]) | Activity (SAOS-2 [4]) [%] | Activity (HeLa [5]) [%] | diameter of the inhibition zone (DIZ) [6] | pIC50 (Caco-2 [7]) | diameter of the inhibition zone (DIZ) (Pseudomonas aeruginosa) | diameter of the inhibition zone (DIZ) (Staphylococcus aureus) | pIC50 (HeLa [8]) | Activity (MCF7 [9]) [%] | Activity (Caco-2 [10]) [%] | diameter of the inhibition zone (DIZ) (Candida albicans) | Activity (MCF7 [11]) [%] | diameter of the inhibition zone (DIZ) (Klebsiella pneumoniae) | Activity (HL-60 [12]) [%] | pIC50 [13] | diameter of the inhibition zone (DIZ) (Salmonella typhimurium) | diameter of the inhibition zone (DIZ) (Escherichia coli) | diameter of the inhibition zone (DIZ) (Candida tropicalis) | pIC50 (HL-60 [14]) | other results |
| --- | --- | --- | --- | --- | --- | --- | --- | --- | --- | --- | --- | --- | --- | --- | --- | --- | --- | --- | --- | --- | --- |
| CC1(C)CC[C@]2(C(=O)O)CC[C@]3(C)C(=CC[C@@H]4[C@@]5(C)CC[C@H](O)[C@@](C)(C=O)[C@@H]5CC[C@]43C)[C@@H]2C1 | 13 mm | 32 µg/mL (≈ 68 µM) | 36 | 0 | inactive | 4.78 | inactive | inactive | 4.65 | 30 | 0 | inactive | 4 | inactive | 4 | 5.11 | inactive | inactive | inactive | 4.98 | MIC (Bacillus cereus [1]; ATCC 11778, 24 h): 32 µg/mL (≈ 68 µM); Activity (HT-29 [15]): 2%; diameter of the inhibition zone (DIZ) (Micrococcus luteus): inactive; diameter of the inhibition zone (DIZ) (Bacillus cereus [16]): 13 mm; diameter of the inhibition zone (DIZ) (Proteus vulgaris): inactive; pIC50 (MCF7 [17]): 5.04; diameter of the inhibition zone (DIZ) (Cyberlindnera jadinii): inactive; Activity (Caco-2 [18]): 20%; Activity (SAOS-2 [19]): 2%; diameter of the inhibition zone (DIZ) (Bacillus subtilis [20]): 13 mm; MIC (Bacillus subtilis [21]; ATCC 6633, 24 h): 32 µg/mL (≈ 68 µM); diameter of the inhibition zone (DIZ) (Nakaseomyces glabratus): inactive; Activity (HT-29 [22]): 21%; diameter of the inhibition zone (DIZ) (Enterococcus faecalis): inactive; diameter of the inhibition zone (DIZ) (Saccharomyces cerevisiae): inactive; Activity (HeLa [23]): 29%; Activity (HL-60 [24]): 33%; pIC50 (HT-29 [25]): 4.92 |
| CC(=O)O[C@H]1CC[C@]2(C)[C@H]3CC=C4[C@@H]5CC(C)(C)CC[C@]5(C(=O)OCc5ccccc5)CC[C@@]4(C)[C@]3(C)CC[C@H]2[C@]1(C)/C=N/O | inactive | inactive | 24 | 50 | inactive | 4.69 | inactive | inactive | 4.39 | 10 | 33 | inactive | 48 | inactive | 50 | 4.93 | inactive | inactive | inactive | 5.06 | MIC (Bacillus cereus [1]): inactive; Activity (HT-29 [15]): 14%; diameter of the inhibition zone (DIZ) (Micrococcus luteus): inactive; diameter of the inhibition zone (DIZ) (Bacillus cereus [16]): inactive; diameter of the inhibition zone (DIZ) (Proteus vulgaris): inactive; pIC50 (MCF7 [17]): 5.00; diameter of the inhibition zone (DIZ) (Cyberlindnera jadinii): inactive; Activity (Caco-2 [18]): 19%; Activity (SAOS-2 [19]): 44%; diameter of the inhibition zone (DIZ) (Bacillus subtilis [20]): inactive; MIC (Bacillus subtilis [21]): inactive; diameter of the inhibition zone (DIZ) (Nakaseomyces glabratus): inactive; Activity (HT-29 [22]): 24%; diameter of the inhibition zone (DIZ) (Enterococcus faecalis): inactive; diameter of the inhibition zone (DIZ) (Saccharomyces cerevisiae): inactive; Activity (HeLa [23]): 15%; Activity (HL-60 [24]): 5%; pIC50 (HT-29 [25]): 4.67 |
